According to ChEMBL document CHEMBL4602713, “Quantitative Proteomics Reveals Cellular Off-Targets of a DDR1 Inhibitor” (ACS Med Chem Lett, 2020):
Calls of active or inactive are those of the source. The rule behind the calls is not given here.

Key:
[1] = target: T1, Epithelial discoidin domain-containing receptor 1 (Homo sapiens, UniProt Q08345); assay: Inhibition of human GST-tagged DDR1 (440 to 876 residues) expressed in baculovirus expression system using fluorescein-Poly GAT as substrate incubated for 1 to 2 hrs in presence of ATP by TR-FRET assay
[2] = target: T1, Epithelial discoidin domain-containing receptor 1; assay: Binding affinity to DDR1 in TAMRA-N3 conjugated human […] cells assessed as labeling band formation at 1 to 2 uM incubated for 1 to 3 hrs followed irradiation with UV-light at 365 nm for 20 mins by gel fluorescence scanning analysis
How it was run: (§1)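 Live H1299 cells or H1299 lysate were incubated with the photoaffinity probe for 1–3 h, then irradiated at 365 nm for 20 min. Labelled proteins were clicked to TAMRA-N3, separated by SDS-PAGE and detected by in-gel fluorescence scanning.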

[3] = target: T1, Epithelial discoidin domain-containing receptor 1; assay: (§2) Binding affinity to DDR1 in TAMRA-N3 conjugated human […] cells assessed as fluorescence band formation with molecular weight of 110 kDa at 1 to 2 uM incubated for 2 hrs followed by compound washout to remove excess compound and further irradiated with UV-light at 365 nm for 20 mins by pull down assay
[4] = target: T1, Epithelial discoidin domain-containing receptor 1; assay: Binding affinity to DDR1 in TAMRA-N3 conjugated human […] cell lysate assessed as labeling band formation at 1 to 2 uM incubated for 1 to 3 hrs followed irradiation with UV-light at 365 nm for 20 mins by gel fluorescence scanning analysis; how it was run: as §1
[5] = Drug localization in cytoplasm of human H1299 cells conjugated with TAMRA-N3 incubated for 2 to 6 hrs followed by compound washout twice with PBS buffer to remove excess compound and further irradiated with UV-light for 20 mins by Hoechst staining based confocal microscopy; format: ADME, subcellular; details: nci-h1299
How it was run: (§3)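 H1299 cells were incubated with the probe, with or without excess parent inhibitor, then UV cross-linked. Cells were fixed, permeabilised, clicked to TAMRA-N3 and imaged by confocal microscopy with nuclear staining and DIC. Negative control samples were included.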

[6] = Drug localization in cellular membrane of human H1299 cells conjugated with TAMRA-N3 incubated for 2 to 6 hrs followed by compound washout twice with PBS buffer to remove excess compound and further irradiated with UV-light for 20 mins by Hoechst staining based confocal microscopy; format: ADME, cell membranes; details: nci-h1299; how it was run: as §3
Cathepsin D [7] = target: T2, Cathepsin D (Homo sapiens, UniProt P07339); assay: as §2, with “cathepsin D” for “DDR1”, “30” for “110”; format: ADME
How it was run: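 Live H1299 cells were labelled with the photoaffinity probe and UV cross-linked. Labelled proteins were pulled down and detected by Western blot; CTSD was probed with an anti-CTSD antibody. The heavy chain of mature CTSD runs at ~33 kDa.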

Cathepsin D [8] = target: T2, Cathepsin D; assay: (§4) Binding affinity to cathepsin D in SILAC labeled human H1299 cells incubated for 3 hrs followed by compound washout twice with PBS buffer to remove excess compound and further irradiated with UV-light at 365 nm for 20 mins by LC-MS/MS analysis; format: cell-based; parameters: dose or concentration left out as unconfirmed; details: nci-h1299, 3 h
How it was run: (§5)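 SILAC-labelled H1299 cells were treated with the photoaffinity probe for 2–4 h and then UV-irradiated. Labelled proteomes were clicked to biotin-N3, enriched, digested and analysed by LC-MS/MS. Controls (excess parent inhibitor or DMSO) were run in parallel. Biological triplicates were performed, and hits were filtered by SILAC ratios.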

Protein GPR107 = Protein GPR107 (Homo sapiens, UniProt Q5VW38); assay: Binding affinity to GPR107 in SILAC labeled human H1299 cells incubated for 3 hrs followed by compound washout twice with PBS buffer to remove excess compound and further irradiated with UV-light at 365 nm for 20 mins by LC-MS/MS analysis; format: ADME, cell-based; parameters: dose or concentration left out as unconfirmed; details: nci-h1299, 3 h; how it was run: as §5
[9] = target: T3, Catechol O-methyltransferase (Homo sapiens, UniProt P21964); assay: Binding affinity to COMT in SILAC labeled human H1299 cells incubated for 3 hrs followed by compound washout twice with PBS buffer to remove excess compound and further irradiated with UV-light at 365 nm for 20 mins by LC-MS/MS analysis; format: ADME, cell-based; parameters: dose or concentration left out as unconfirmed; details: nci-h1299, 3 h; how it was run: as §5
T3 sequence (P21964 whole entry): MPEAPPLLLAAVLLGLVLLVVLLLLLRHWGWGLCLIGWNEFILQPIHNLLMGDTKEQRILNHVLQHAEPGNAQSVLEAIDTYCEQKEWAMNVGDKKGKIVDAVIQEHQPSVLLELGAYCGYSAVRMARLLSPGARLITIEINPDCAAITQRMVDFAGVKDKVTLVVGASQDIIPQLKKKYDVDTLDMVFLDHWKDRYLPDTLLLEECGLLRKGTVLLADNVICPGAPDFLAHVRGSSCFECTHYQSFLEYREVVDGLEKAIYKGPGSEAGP

Cathepsin D [10] = target: T2, Cathepsin D; assay: as §4, with “cells assessed as labeling of heavy chain” for “cells”, “hrs in presence of excess parent compound” for “hrs”; format: ADME, cell-based; parameters: dose or concentration left out as unconfirmed; details: nci-h1299, 3 h; how it was run: as §5
Cathepsin D [11] = target: T2, Cathepsin D; assay: Binding affinity to cathepsin D in human […] cells assessed as protein labeling at 0.5 to 1 uM pretreated with lysosomal neutralizing agent ammonium chloride for 30 mins followed by compound treatment by pull down based Western blot analysis; format: ADME, cell-based
How it was run: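 Live H1299 cells were first treated with 10 mM ammonium chloride for 30 min to neutralise lysosomes. Probe labelling followed, with pull-down and Western blot for CTSD.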

[12] = Drug distribution in human H1299 cells cytosol incubated for 4 hrs followed cellular conjugation with tetrazine-TAMRA immunofluorescence microscopy; format: ADME, subcellular, NCI-H1299
How it was run: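 Live H1299 cells were incubated with the TCO-bearing probe for 4 h, fixed, permeabilised and conjugated with tetrazine-TAMRA. After washing with fresh medium, cells were imaged by microscopy alongside anti-DDR1 immunofluorescence staining.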

Cathepsin D [13] = target: T2, Cathepsin D; assay: Binding affinity to cathepsin D in human H1299 cells assessed as increase in thermal stability of heavy chain at 10 uM incubated for 2 hrs followed by compound washout twice with PBS buffer to remove excess compound and further heated at 95 degree C for 10 mins by CETSA; format: ADME, cell-based; details: nci-h1299, 2 h
How it was run: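 For the cellular thermal shift assay, live H1299 cells were treated with compound or DMSO. The thermal stability of the mature CTSD heavy chain was then compared between the two.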

Cathepsin D [14] = target: T2, Cathepsin D; assay: Inhibition of cathepsin D (unknown origin) at 50 to 200 uM
MCF7 = assay: Antiproliferative activity against human MCF7 cells overexpressing cathepsin D assessed as growth inhibition
MDA-MB-231 = assay: Antiproliferative activity against human MDA-MB-231 cells overexpressing cathepsin D assessed as growth inhibition
SK-BR-3 = assay: Antiproliferative activity against human SKBR3 cells overexpressing cathepsin D assessed as growth inhibition

T2 sequence (P07339 65-162 limits assumed): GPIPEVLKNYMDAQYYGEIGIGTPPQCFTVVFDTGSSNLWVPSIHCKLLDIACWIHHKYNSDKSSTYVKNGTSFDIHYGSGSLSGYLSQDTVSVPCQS
T2 sequence (P07339 169-412 limits assumed): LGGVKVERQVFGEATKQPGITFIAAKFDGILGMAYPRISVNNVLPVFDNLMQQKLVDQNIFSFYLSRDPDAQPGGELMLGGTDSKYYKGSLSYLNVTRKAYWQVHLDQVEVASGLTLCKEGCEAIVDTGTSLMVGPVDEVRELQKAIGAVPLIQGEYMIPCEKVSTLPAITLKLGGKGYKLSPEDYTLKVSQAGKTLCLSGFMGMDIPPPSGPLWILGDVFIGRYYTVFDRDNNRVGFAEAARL
T1 sequence (Q08345 whole entry, the tested form may be a part): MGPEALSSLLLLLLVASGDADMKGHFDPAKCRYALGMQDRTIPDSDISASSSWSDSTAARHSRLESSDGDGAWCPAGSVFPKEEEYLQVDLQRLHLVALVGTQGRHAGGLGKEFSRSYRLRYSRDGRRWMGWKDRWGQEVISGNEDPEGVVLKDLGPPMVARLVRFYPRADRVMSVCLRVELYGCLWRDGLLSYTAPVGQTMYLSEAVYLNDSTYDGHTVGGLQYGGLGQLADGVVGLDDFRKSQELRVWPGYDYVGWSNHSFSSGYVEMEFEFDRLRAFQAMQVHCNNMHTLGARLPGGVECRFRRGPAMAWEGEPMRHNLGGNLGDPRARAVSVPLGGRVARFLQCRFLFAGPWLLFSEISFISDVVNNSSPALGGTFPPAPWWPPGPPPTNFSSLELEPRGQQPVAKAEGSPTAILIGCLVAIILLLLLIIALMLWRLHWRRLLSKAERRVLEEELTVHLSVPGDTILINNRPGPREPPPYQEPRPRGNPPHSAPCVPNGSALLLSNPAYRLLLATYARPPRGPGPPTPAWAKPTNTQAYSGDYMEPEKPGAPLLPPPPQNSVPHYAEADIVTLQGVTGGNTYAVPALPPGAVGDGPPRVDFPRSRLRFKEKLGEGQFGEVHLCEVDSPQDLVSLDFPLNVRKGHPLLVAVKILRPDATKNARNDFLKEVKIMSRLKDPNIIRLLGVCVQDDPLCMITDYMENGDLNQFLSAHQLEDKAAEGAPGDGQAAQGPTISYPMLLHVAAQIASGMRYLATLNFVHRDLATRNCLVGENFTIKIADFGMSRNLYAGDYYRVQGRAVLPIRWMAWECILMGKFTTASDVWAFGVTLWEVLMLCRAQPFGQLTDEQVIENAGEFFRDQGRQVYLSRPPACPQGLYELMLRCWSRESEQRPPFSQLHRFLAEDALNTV
Sequence of Protein GPR107 (Q5VW38 whole entry): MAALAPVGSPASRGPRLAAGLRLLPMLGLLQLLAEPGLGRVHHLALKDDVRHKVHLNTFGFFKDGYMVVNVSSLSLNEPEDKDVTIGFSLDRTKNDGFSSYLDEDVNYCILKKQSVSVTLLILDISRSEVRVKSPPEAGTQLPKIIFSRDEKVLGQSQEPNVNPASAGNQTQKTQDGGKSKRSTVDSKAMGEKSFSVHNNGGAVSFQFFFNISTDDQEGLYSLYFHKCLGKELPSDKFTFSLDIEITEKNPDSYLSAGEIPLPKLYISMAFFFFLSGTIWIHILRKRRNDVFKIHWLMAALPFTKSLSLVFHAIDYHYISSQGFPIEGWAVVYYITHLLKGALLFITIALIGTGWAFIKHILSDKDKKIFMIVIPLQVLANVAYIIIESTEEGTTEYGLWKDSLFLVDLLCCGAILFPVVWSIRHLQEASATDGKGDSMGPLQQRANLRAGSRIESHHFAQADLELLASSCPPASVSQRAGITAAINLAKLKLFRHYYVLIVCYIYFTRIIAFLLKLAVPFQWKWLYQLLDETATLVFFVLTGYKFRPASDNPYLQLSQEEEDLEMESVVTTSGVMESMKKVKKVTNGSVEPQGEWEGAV

IC50 [1] [nM]	Activity [2]	Activity [3]	Activity [4]	Drug uptake [5]	Drug uptake [6]	Activity (Cathepsin D [7])	Activity (Cathepsin D [8])	Activity (Protein GPR107)	Activity [9]	Activity (Cathepsin D [10])	Activity (Cathepsin D [11])	Drug uptake [12]	Activity (Cathepsin D [13])	inhibition (INH) (Cathepsin D [14])	IC50 (MCF7) [nM]	IC50 (MDA-MB-231) [nM]	IC50 (SK-BR-3) [nM]	SMILES
577	Active	Active	Active	Active	Active	Active												C#CCCC1(CCN2CCN(Cc3cc(NC(=O)c4ccc5c(c4)CN(c4cncnc4)CC5C)cc(C(F)(F)F)c3)CC2)N=N1 (stereo unspecified)
259	Active	Active	Active	Active	Active	Active	Active	Active	Active	Active	Not Active							C#CCCC1(CC(=O)N2CCN(Cc3cc(NC(=O)c4ccc5c(c4)CN(c4cncnc4)CC5C)cc(C(F)(F)F)c3)CC2)N=N1 (stereo unspecified)
397												Active						CC1CN(c2cncnc2)Cc2cc(C(=O)Nc3cc(CN4CCN(CCC(=O)NCCCNC(=O)OC5CC/C=C/CCC5)CC4)cc(C(F)(F)F)c3)ccc21 (stereo unspecified)
													Active	Active	3380	6990	6620	CC1CN(c2cncnc2)Cc2cc(C(=O)Nc3cc(CN4CCN(C)CC4)cc(C(F)(F)F)c3)ccc21 (stereo unspecified)
